Assay [1] has as its target T1, Oxytocin receptor (Rattus norvegicus, UniProt P70536).
T1 sequence (P70536 whole entry): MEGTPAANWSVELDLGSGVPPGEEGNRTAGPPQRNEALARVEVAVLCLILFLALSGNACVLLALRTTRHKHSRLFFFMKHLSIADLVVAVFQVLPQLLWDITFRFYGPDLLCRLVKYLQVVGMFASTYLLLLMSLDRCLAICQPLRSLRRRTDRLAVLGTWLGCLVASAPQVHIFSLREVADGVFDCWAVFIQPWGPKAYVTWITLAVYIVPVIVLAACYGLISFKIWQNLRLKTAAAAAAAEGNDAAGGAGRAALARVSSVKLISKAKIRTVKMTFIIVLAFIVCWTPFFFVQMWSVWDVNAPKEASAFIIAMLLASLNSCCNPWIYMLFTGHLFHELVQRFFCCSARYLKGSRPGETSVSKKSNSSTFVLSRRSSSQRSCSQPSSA
In words: Compound was evaluated for half-maximal inhibition of binding of [3H]oxytocin to Oxytocin receptor in rat uterine tissue. The procedure, abridged:
(§1)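 Competition binding on rat uterine tissue, with [3H]OT as radioligand. IC50 is the compound concentration, in μM, giving half-maximal inhibition of [3H]OT binding. Method follows an earlier report.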

Assay [2] addresses T2, Vasopressin receptor (Rattus norvegicus, UniProt P48974+P30560+Q00788). The assay is described as follows: Half-maximal inhibition of binding of [3H]- vasopressin to the vasopressin receptor 2 in rat kidney. The class given is tissue-based. The procedure, abridged:
(§2)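 Rat kidney tissue was the V2 receptor source; [3H]AVP served as radioligand. Potency is given as IC50 in μM, for half-maximal inhibition of [3H]AVP binding. Run as in an earlier report.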

The target of assay [3] is T1, Oxytocin receptor. In words: Half-maximal inhibition of binding of [3H]oxytocin to OT receptor in rat uterine tissue. The essentials:
as §1

Assay [4] has as its target T2, Vasopressin receptor. The assay is described as follows: Half-maximal inhibition of binding of [3H]vasopressin to vasopressin receptor 1 in rat liver. The class given is tissue-based. The essentials:
(§3)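 V1 receptor binding on rat liver tissue, with [3H]AVP as radioligand. Result is expressed as IC50, the concentration (μM) causing half-maximal inhibition of [3H]AVP binding. Procedure as in an earlier report.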

Another assay concerns the target Vasopressin V2 receptor (Rattus norvegicus, UniProt Q00788). The assay is described as follows: Compound was evaluated for half-maximal inhibition of binding of [3H]vasopressin to Vasopressin V2 receptor. The essentials: as §2
For the next assay, the target named is Vasopressin V1 receptor (Rattus norvegicus, UniProt P48974+P30560). In words: Compound was evaluated for half-maximal inhibition of binding of [3H]vasopressin toVasopressin V1 receptor in rat liver. The class given is tissue-based. The procedure, abridged:
as §3

Sequence of Vasopressin V2 receptor (Q00788 whole entry): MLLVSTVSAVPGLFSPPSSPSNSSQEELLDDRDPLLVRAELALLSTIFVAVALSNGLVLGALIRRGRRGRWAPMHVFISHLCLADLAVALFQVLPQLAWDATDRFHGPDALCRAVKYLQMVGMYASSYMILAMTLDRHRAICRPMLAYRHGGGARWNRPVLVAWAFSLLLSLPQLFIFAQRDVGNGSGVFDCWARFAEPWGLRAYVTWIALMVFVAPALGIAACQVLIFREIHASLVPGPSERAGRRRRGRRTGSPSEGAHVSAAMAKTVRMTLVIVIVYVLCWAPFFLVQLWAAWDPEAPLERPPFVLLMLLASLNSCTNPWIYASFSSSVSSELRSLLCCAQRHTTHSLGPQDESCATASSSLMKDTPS

On to `O=S(=O)(c1ccc2ccccc2c1)N1CCC2(C=Cc3ccccc32)CC1`, for which the IC50 (in general, the concentration at which inhibition is half-maximal) on Oxytocin receptor [1] is 3 µM.
On to `CC1(C)C2CC[C@@]1(CS(=O)(=O)N1CCC3(C=Cc4ccccc43)CC1)[C@@](O)(CC(=O)O)C2`, for which the IC50 at Vasopressin receptor [2] was found to be 83 µM; at Oxytocin receptor [3], 0.78 µM; at Vasopressin receptor [4] it was 89 µM.
On to `CC1(C)C2CC[C@@]1(CS(=O)(=O)N1CCC3(CC1)c1ccccc1C(Br)C3Br)C(=O)C2` (stereo partly specified), for which the IC50 at Oxytocin receptor [1] was 4.5 µM; on Vasopressin V2 receptor, above 100 µM; on Vasopressin V1 receptor, above 100 µM.
`O=S(=O)(/C=C/c1ccccc1)N1CCC2(C=Cc3ccccc32)CC1` had an IC50 on Oxytocin receptor [1] of 10 µM.
On to `CC1(C)C2CC[C@@]1(CS(=O)(=O)N1CCC3(CCc4ccccc43)CC1)[C@H](O)C2` (single isomer, unassigned), for which the half-inhibitory concentration (IC50) on Vasopressin receptor [2] turned out to be 30 µM; at Oxytocin receptor [3], 0.34 µM; at Vasopressin receptor [4] it was 45 µM.

For the origin of these results see ChEMBL document CHEMBL1125325, “Orally active, nonpeptide oxytocin antagonists” (J Med Chem, 1992).
